Measured values taken from ChEMBL document CHEMBL1250495, “Synthesis and antimicrobial activities of novel 1H-dibenzo[a,c]carbazoles from dehydroabietic acid” (2010).
In brackets after ≈: the same amount, converted by molar mass.

Key:
Format in all cases: functional
Escherichia coli = assay: Antimicrobial activity against Escherichia coli CGMCC 1.1571 after 24 hrs by modified microdilution method; settings: CGMCC 1.1571, 24 h
How it was run: (§1)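 Broth microdilution. Compounds were dissolved in 20% DMSO and serially diluted twofold, then mixed with an equal volume of bacteria in Martin's broth (~10^5 CFU/ml). Amikacin sulfate was the positive control and 20% DMSO the negative control. Wells were incubated at 37 °C for 24 h and scored visually for growth. MIC is the lowest concentration inhibiting growth.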

Bacillus subtilis = assay: Antimicrobial activity against Bacillus subtilis CGMCC 1.1162 after 24 hrs by modified microdilution method; settings: CGMCC 1.1162, 24 h; how it was run: as §1
Staphylococcus aureus = assay: Antimicrobial activity against Staphylococcus aureus CGMCC 1.1361 after 24 hrs by modified microdilution method; settings: CGMCC 1.1361, 24 h; how it was run: as §1
Trichophyton rubrum = assay: Antimicrobial activity against Trichophyton rubrum ATCC 10218 after 48 hrs by modified microdilution method; settings: ATCC 10218, 48 h
How it was run: (§2)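 Fungal MIC by modified microdilution. Twofold serial dilutions of compound in 20% DMSO were combined with an equal volume of inoculum in PD broth (~10^5 CFU/ml). Ketoconazole was the positive control and 20% DMSO the negative control. Plates were incubated 48 h at 28 °C and inspected for growth. MIC is the lowest concentration without visible growth.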

Candida albicans = assay: Antimicrobial activity against Candida albicans CGMCC 2.2086 after 48 hrs by modified microdilution method; settings: CGMCC 2.2086, 48 h; how it was run: as §2
Aspergillus niger = assay: Antimicrobial activity against Aspergillus niger CGMCC 3.316 after 48 hrs by modified microdilution method; settings: CGMCC 3.316, 48 h; how it was run: as §2
Pseudomonas fluorescens = assay: Antimicrobial activity against Pseudomonas fluorescens CGMCC 1.1828 after 24 hrs by modified microdilution method; settings: CGMCC 1.1828, 24 h; how it was run: as §1

SMILES | MIC (Escherichia coli) [mg/L] | MIC (Bacillus subtilis) [mg/L] | MIC (Staphylococcus aureus) [mg/L] | MIC (Trichophyton rubrum) [mg/L] | MIC (Candida albicans) [mg/L] | MIC (Aspergillus niger) [mg/L] | MIC (Pseudomonas fluorescens) [mg/L]
COC(=O)[C@]1(C)CCC[C@]2(C)c3ccc(C(C)C)cc3-c3[nH]c4ccccc4c3[C@@H]12 | > 100 | 31.2 (≈ 77.7 µM) | 62.5 (≈ 156 µM) | > 100 | > 100 | > 100 | 62.5 (≈ 156 µM)
COC(=O)[C@]1(C)CCC[C@]2(C)c3ccc(C(C)C)cc3-c3[nH]c4ccc(C)cc4c3[C@@H]12 | > 100 | 31.2 (≈ 75.1 µM) | 62.5 (≈ 150 µM) | 62.5 (≈ 150 µM) | > 100 | > 100 | 31.2 (≈ 75.1 µM)
COC(=O)[C@]1(C)CCC[C@]2(C)c3ccc(C(C)C)cc3-c3[nH]c4c(C)cccc4c3[C@@H]12 | > 100 | > 100 | > 100 | > 100 | > 100 | > 100 | > 100
COC(=O)[C@]1(C)CCC[C@]2(C)c3ccc(C(C)C)cc3-c3[nH]c4ccc(F)cc4c3[C@@H]12 | 15.6 (≈ 37.2 µM) | 1.9 (≈ 4.53 µM) | 3.9 (≈ 9.3 µM) | > 100 | 62.5 (≈ 149 µM) | > 100 | 7.8 (≈ 18.6 µM)
COC(=O)[C@]1(C)CCC[C@]2(C)c3ccc(C(C)C)cc3-c3[nH]c4c(F)cccc4c3[C@@H]12 | 31.2 (≈ 74.4 µM) | 7.8 (≈ 18.6 µM) | 31.2 (≈ 74.4 µM) | 62.5 (≈ 149 µM) | 31.2 (≈ 74.4 µM) | 62.5 (≈ 149 µM) | 15.6 (≈ 37.2 µM)
COC(=O)[C@]1(C)CCC[C@]2(C)c3ccc(C(C)C)cc3-c3[nH]c4ccc(Cl)cc4c3[C@@H]12 | 15.6 (≈ 35.8 µM) | 3.9 (≈ 8.95 µM) | 3.9 (≈ 8.95 µM) | > 100 | > 100 | > 100 | 31.2 (≈ 71.6 µM)
COC(=O)[C@]1(C)CCC[C@]2(C)c3ccc(C(C)C)cc3-c3[nH]c4c(Cl)cccc4c3[C@@H]12 | > 100 | 31.2 (≈ 71.6 µM) | 31.2 (≈ 71.6 µM) | > 100 | > 100 | > 100 | > 100
COC(=O)[C@]1(C)CCC[C@]2(C)c3ccc(C(C)C)cc3-c3[nH]c4ccc(Br)cc4c3[C@@H]12 | 31.2 (≈ 64.9 µM) | 15.6 (≈ 32.5 µM) | 31.2 (≈ 64.9 µM) | > 100 | > 100 | > 100 | 15.6 (≈ 32.5 µM)
COC(=O)[C@]1(C)CCC[C@]2(C)c3ccc(C(C)C)cc3-c3[nH]c4c(Br)cccc4c3[C@@H]12 | > 100 | 62.5 (≈ 130 µM) | > 100 | > 100 | > 100 | > 100 | 62.5 (≈ 130 µM)
COC(=O)[C@]1(C)CCC[C@]2(C)c3ccc(C(C)C)cc3-c3[nH]c4ccc(OC)cc4c3[C@@H]12 | > 100 | 62.5 (≈ 145 µM) | 31.2 (≈ 72.3 µM) | > 100 | 62.5 (≈ 145 µM) | > 100 | > 100
COC(=O)[C@]1(C)CCC[C@]2(C)c3ccc(C(C)C)cc3-c3[nH]c4c(OC)cccc4c3[C@@H]12 | > 100 | > 100 | 62.5 (≈ 145 µM) | > 100 | > 100 | > 100 | > 100
CCOc1ccc2[nH]c3c(c2c1)[C@H]1[C@](C)(C(=O)OC)CCC[C@]1(C)c1ccc(C(C)C)cc1-3 | 62.5 (≈ 140 µM) | 62.5 (≈ 140 µM) | > 100 | 62.5 (≈ 140 µM) | 62.5 (≈ 140 µM) | > 100 | 31.2 (≈ 70 µM)
COC(=O)[C@]1(C)CCC[C@]2(C)c3ccc(C(C)C)cc3-c3[nH]c4ccc([N+](=O)[O-])cc4c3[C@@H]12 | 15.6 (≈ 34.9 µM) | 7.8 (≈ 17.5 µM) | 7.8 (≈ 17.5 µM) | 62.5 (≈ 140 µM) | 31.2 (≈ 69.9 µM) | > 100 | 15.6 (≈ 34.9 µM)
COC(=O)[C@]1(C)CCC[C@]2(C)c3ccc(C(C)C)cc3C(=O)C[C@@H]12 | > 100 | 31.2 (≈ 95 µM) | 31.2 (≈ 95 µM) | > 100 | > 100 | > 100 | 62.5 (≈ 190 µM)
NCC[C@H](O)C(=O)N[C@@H]1C[C@H](N)[C@@H](O[C@H]2O[C@H](CN)[C@@H](O)[C@H](O)[C@H]2O)[C@H](O)[C@H]1O[C@H]1O[C@H](CO)[C@@H](O)[C@H](N)[C@H]1O [AMIKACIN] | 1.9 (≈ 3.24 µM) | 0.9 (≈ 1.54 µM) | 0.9 (≈ 1.54 µM) |  |  |  | 0.9 (≈ 1.54 µM)
CC(=O)N1CCN(c2ccc(OCC3COC(Cn4ccnc4)(c4ccc(Cl)cc4Cl)O3)cc2)CC1 (configuration not stated) [KETOCONAZOLE] |  |  |  | 3.9 (≈ 7.34 µM) | 3.9 (≈ 7.34 µM) | 7.8 (≈ 14.7 µM) | 
COC(=O)[C@]1(C)CCC[C@]2(C)c3ccc(C(C)C)cc3CC[C@@H]12 [METHYL DEHYDROABIETATE] | > 100 | > 100 | 62.5 (≈ 199 µM) | > 100 | > 100 | > 100 | > 100
